A short description of data set [1]: Metal chelating activity assessed as formation of compound-Fe3+ complex by measuring free calcein level at 10 uM irradiated with UVA for 15 secs measured after 1 hr by fluorescence-based microplate assay. Type of data set: physicochemical. Summed up: (§1)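 Calcein competition in PBS: 2 µM calcein with 2 µM (NH4)2Fe(SO4)2, forming Fe3+(calcein) in situ. Compound added at 10 µM, with or without 15 s photolysis in a photoreactor (λmax 350 nm). Calcein emission recorded 1 h after photolysis; triplicate, SD.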

Data set [2] can be described thus: Metal chelating activity assessed as formation of compound-Fe3+ complex by measuring free calcein level at 10 uM after 1 hr by fluorescence-based microplate assay in absence of UVA irradiation. The class given is physicochemical. Summed up:
as §1

Data set [3] can be described thus: Inhibition of Fe-dependent reactive oxygen species formation after 1 hr by H2DCF-DA-based fluorescence assay. Type of data set: functional. Summed up: (§2)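 H2DCF (20 µM) in PBS pH 7.4 with 10 µM FeCl3, 10 µM NTA, 1 mM ascorbic acid and 1 mM H2O2. Wells dosed with chelator or prochelator, the latter either irradiated (+) or not irradiated (−) with UVA. DCF fluorescence read at ex 485/em 535 nm. Background from wells with only H2DCF and buffer subtracted.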

Data set [4] deals with ARPE-19. Nature of the data set: Cytoprotective activity in human ARPE19 cells assessed as reduction of UVA radiation-mediated cell death at 5 to 100 uM preincubated for 2 hrs followed by 40 mins UVA irradiation measured after 5 hrs by LDH release assay. Type of data set: functional, cell-based. Summed up:
(§3)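 ARPE-19 retinal pigment epithelial cells pre-treated 2 h with compound (5–100 µM range tested), then exposed to UVA for 40 min at 600 kJ/m2. Cell death read 5 h after irradiation; triplicate wells per treatment, normalized to cells treated with 2% Triton X-100.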

Data set [5] is described as follows: Cytotoxicity against human ARPE19 cells assessed as cell viability up to 100 uM after 24 hrs by Cell Titer Blue assay. The note with it: arpe-19, 24 h. Type of data set: cell-based. Summed up: (§4)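 ARPE-19 cells incubated with compound for 24 h or extended to 72 h, doses up to 100 µM, then assessed for cytotoxicity.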
Data set [6] is described as follows: Cytotoxicity against human ARPE19 cells assessed as cell viability at 75 to 100 uM after 72 hrs by Cell Titer Blue assay. Particulars: arpe-19, 72 h. The class given is cell-based. The procedure, abridged: as §4
Data set [7] can be described thus: Cytotoxicity against human ARPE19 cells assessed as cell viability at <25 uM after 72 hrs by Cell Titer Blue assay. Type of data set: cell-based. Particulars: arpe-19, 72 h. The procedure, abridged:
as §4

Data set [8] is described as follows: […] of Fe-dependent reactive oxygen species formation after 90 mins by H2DCF-DA-based fluorescence assay. The note with it: 1.5 h. The class given is physicochemical. Summed up:
(§5)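 H2DCF (20 µM) oxidation to DCF driven by 10 µM FeCl3, 10 µM NTA, 1 mM H2O2 and 1 mM ascorbate in PBS pH 7.4. Compound tested over a concentration range alongside trolox. Control wells hold Fe, NTA, H2O2 and ascorbate only. DCF read at ex 485/em 535 nm.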

A short description of data set [9]: Inhibition of Fe-dependent reactive oxygen species formation at 10 to 5000 uM after 90 mins by H2DCF-DA-based fluorescence assay. The class given is functional. Summed up: as §5
A short description of data set [10]: Photoconversion of the compound in PBS buffer assessed as time required to show HAPI peak at 50 uM irradiated with UVA for 75 secs by LC-MS analysis. Type of data set: physicochemical. Particulars: 75 s. Summed up:
(§6)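 Prochelator solutions analysed by LC-MS before and after UVA irradiation. New peaks identified by matching elution times and mass spectra to authentic umbelliferone and HAPI.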

Data set [11] is described as follows: Photoconversion of the compound in PBS buffer assessed as time required to show umbelliferone peak at 50 uM irradiated with UVA for 75 secs by LC-MS analysis. The class given is physicochemical. The note with it: 75 s. Summed up: as §6
Data set [12] can be described thus: Inhibition of Fe-dependent reactive oxygen species formation at 10 to 100 uM after 1 hr by H2DCF-DA-based fluorescence assay in absence of UVA irradiation. Type of data set: functional. The procedure, abridged: as §2
Data set [13] in a line: Inhibition of Fe-dependent reactive oxygen species formation at 200 uM after 1 hr by H2DCF-DA-based fluorescence assay in absence of UVA irradiation. Type of data set: functional. The procedure, abridged: as §2
Data set [14] in a line: Inhibition of Fe-dependent reactive oxygen species formation at 10 to 200 uM irradiated with UVA for 15 secs measured after 1 hr by H2DCF-DA-based fluorescence assay. Type of data set: functional. The procedure, abridged: as §2
Data set [15] relates to ARPE-19. Nature of the data set: Cytoprotective activity in human ARPE19 cells assessed as reduction of UVA radiation-mediated cell death at < 50 uM preincubated for 2 hrs followed by 40 mins UVA irradiation measured after 5 hrs by LDH release assay. The class given is functional, cell-based. Summed up: as §3
For data set [16], the system named is ARPE-19. The experiment in a line: Cytoprotective activity in human ARPE19 cells assessed as reduction of UVA radiation-mediated cell death at 75 to 100 uM preincubated for 2 hrs followed by 40 mins UVA irradiation measured after 5 hrs by LDH release assay. Type of data set: functional, cell-based. The procedure, abridged: as §3

Calls of active or inactive are those of the source. No cut-off for these calls is given here.

With `C/C(=N\NC(=O)c1ccncc1)c1ccccc1O`, the Activity result is “Active” in data set [1]; “Active” in data set [2]; “Non-toxic” in data set [5]; “Toxic” in data set [6]; “Non-toxic” in [7]. Further, the inhibition result in data set [3] was “Dose-dependent effect”. For the same compound, in the data set on ARPE-19 [4], the result was Active.

With `O=c1ccc2ccc(O)cc2o1` [UMBELLIFERONE], the values for the Activity result in [8] and in [5] were “Dose-dependent effect” and “Non-toxic”, respectively. Further, the outcome with ARPE-19 [4] was inactive.

Consider `Cc1c(C)c2c(c(C)c1O)CCC(C)(C(=O)O)O2` (stereo not drawn), for which the inhibition result in [9] was “Active”.

With `C/C(=N\NC(=O)c1ccncc1)c1ccccc1OC(=O)/C=C/c1ccc(O)cc1O`, the Time is 11.7 min in [10] and 8.3 min in data set [11]. In addition, the Activity result in data set [1] is recorded as “Active”; in data set [2], “Not Active”; in [5], “Non-toxic”; in [6], “Toxic”; in [7], “Non-toxic”. Besides, in [12], the inhibition result is “inactive”. Also, the inhibition result in [13] and in data set [14] was “Active” throughout. Further, in the data set with ARPE-19 [15], the result was Active. Besides, the outcome with ARPE-19 [16] was inactive.

(Values after ChEMBL document CHEMBL3627708, “A multifunctional, light-activated prochelator inhibits UVA-induced oxidative stress” (Bioorg Med Chem Lett, 2015).)
